In ChEMBL document CHEMBL4196197, “Irilone from Red Clover ( Trifolium pratense) Potentiates Progesterone Signaling” (J Nat Prod, 2018):
Calls of active or inactive are those of the source. The calls are words filed in the database; no cut-off is given here.

Columns and labels:
[1] = biological target: T1, Progesterone receptor (Homo sapiens) (UniProt P06401); test: Antagonist activity at PR-b (unknown origin) expressed in Ishikawa cells assessed as inhibition of progesterone-induced PRE activity at 50 uM after 24 hrs by luciferase reporter gene based luminescence assay; type: cell-based
T1 sequence (whole entry): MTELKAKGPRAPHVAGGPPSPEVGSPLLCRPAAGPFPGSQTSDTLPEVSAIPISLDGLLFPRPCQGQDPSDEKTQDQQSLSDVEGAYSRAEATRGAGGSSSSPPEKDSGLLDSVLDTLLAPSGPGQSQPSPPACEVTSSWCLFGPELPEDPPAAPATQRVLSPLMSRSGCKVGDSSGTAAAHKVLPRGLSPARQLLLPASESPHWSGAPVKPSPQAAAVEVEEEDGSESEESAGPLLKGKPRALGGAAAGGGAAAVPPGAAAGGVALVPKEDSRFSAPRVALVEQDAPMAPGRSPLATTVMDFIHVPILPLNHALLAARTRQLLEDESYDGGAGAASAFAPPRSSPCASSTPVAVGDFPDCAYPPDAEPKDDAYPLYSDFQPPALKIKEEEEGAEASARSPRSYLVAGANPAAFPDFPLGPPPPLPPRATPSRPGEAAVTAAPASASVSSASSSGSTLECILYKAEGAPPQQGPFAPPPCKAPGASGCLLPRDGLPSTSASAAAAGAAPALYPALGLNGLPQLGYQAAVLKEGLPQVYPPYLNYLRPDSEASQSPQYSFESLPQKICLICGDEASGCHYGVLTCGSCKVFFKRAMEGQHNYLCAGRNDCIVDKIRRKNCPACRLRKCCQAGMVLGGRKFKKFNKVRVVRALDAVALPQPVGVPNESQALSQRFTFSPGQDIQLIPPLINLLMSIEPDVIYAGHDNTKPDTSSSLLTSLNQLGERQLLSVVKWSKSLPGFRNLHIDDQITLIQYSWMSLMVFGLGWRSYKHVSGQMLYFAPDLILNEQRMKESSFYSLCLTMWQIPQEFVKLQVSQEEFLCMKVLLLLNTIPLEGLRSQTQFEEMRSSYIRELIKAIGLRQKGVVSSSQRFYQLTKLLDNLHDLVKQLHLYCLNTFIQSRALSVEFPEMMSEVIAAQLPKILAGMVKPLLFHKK
How it was run: (§1)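 PRE/Luc transactivation in Ishikawa cells stably expressing PR-B under CMV, seeded 40,000/well in steroid-free phenol red-free medium with charcoal-stripped FBS. Next day co-transfected with PRE/Luc and CMV-β-galactosidase. Compounds were given together with 100 nM progesterone for 24 h. Luciferase, averaged over the first six RLU reads, normalized to β-gal and then to control; n≥3.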

[2] = biological target: T1, Progesterone receptor (Homo sapiens); test: Antagonist activity at PR-b (unknown origin) expressed in Ishikawa cells assessed as inhibition of progesterone-induced PRE activity at >= 25 uM after 24 hrs by luciferase reporter gene based luminescence assay; type: cell-based; how it was run: as §1
[3] = biological target: T1, Progesterone receptor (Homo sapiens); test: Antagonist activity at PR-b (unknown origin) expressed in Ishikawa cells assessed as inhibition of basal PRE activity at 50 uM after 24 hrs in absence of progesterone by luciferase reporter gene based luminescence assay; type: cell-based
How it was run: (§2)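 Ishikawa cells stably expressing CMV-driven PR-B, kept in phenol red-free DMEM/F12 with 5% charcoal-stripped FBS plus G418/hygromycin. Seeded 40,000/well in steroid-free medium. Next day transfected with PRE/Luc plus CMV-β-galactosidase (LT1). Compounds were added without progesterone for 24 h, then lysed and frozen at −80 °C. Luciferase (mean of first six RLU reads) normalized to β-gal, then to DMSO control, n≥3.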

[4] = biological target: T1, Progesterone receptor (Homo sapiens); test: Agonist activity at PR-b (unknown origin) expressed in Ishikawa cells assessed as increase in progesterone-induced PRE activity at 1 uM after 24 hrs by luciferase reporter gene based luminescence assay; type: cell-based; how it was run: as §1
Progesterone receptor = biological target: T2, Progesterone receptor (Homo sapiens, UniProt P06401); test: Induction of PR-b degradation in human Ishikawa cells up to 50 uM after 24 hrs by Western blot analysis; type: cell-based
T2 sequence (P06401 whole entry): T1 sequence (whole entry)
How it was run: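 Ishikawa PR-B cells in steroid-free medium treated with 0, 25 or 50 μM for 24 h. RIPA lysates with protease/phosphatase inhibitors, 25 μg protein by SDS-PAGE onto nitrocellulose. Blocked in 5% milk, probed overnight with anti-PR (H-190, 1:500) and β-actin (1:1000), anti-rabbit secondary, chemiluminescent detection.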

[5] = biological target: T1, Progesterone receptor (Homo sapiens); test: Antagonist activity at PR-b (unknown origin) expressed in Ishikawa cells assessed as inhibition of basal PRE activity at 25 to 50 uM after 24 hrs in absence of progesterone by luciferase reporter gene based luminescence assay; type: cell-based; how it was run: as §2
[6] = biological target: T1, Progesterone receptor (Homo sapiens); test: Agonist activity at PR-b (unknown origin) expressed in Ishikawa cells assessed as increase in PRE activity at 1 uM after 24 hrs in absence of progesterone by luciferase reporter gene based luminescence assay; type: cell-based; how it was run: as §2
[7] = biological target: T1, Progesterone receptor (Homo sapiens); test: Agonist activity at PR-b (unknown origin) expressed in Ishikawa cells assessed as increase in PRE activity at 50 uM after 24 hrs by luciferase reporter gene based luminescence assay (reference value: 25.7); type: cell-based; how it was run: as §2
[8] = biological target: T1, Progesterone receptor (Homo sapiens); test: Agonist activity at PR-b (unknown origin) expressed in Ishikawa cells assessed as increase in progesterone-induced PRE activity at 25 uM after 24 hrs by luciferase reporter gene based luminescence assay relative to control; type: cell-based; how it was run: as §1
[9] = biological target: T1, Progesterone receptor (Homo sapiens); test: Agonist activity at PR-b (unknown origin) expressed in Ishikawa cells assessed as increase in PRE activity at 1 to 50 uM after 24 hrs in absence of progesterone by luciferase reporter gene based luminescence assay; type: cell-based; how it was run: as §2
PEO1 [10] = test: Antiproliferative activity against human PEO1 cells at 25 to 50 uM after 5 days by SRB assay; type: functional, cell-based
How it was run: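 SRB growth assay in PEO1 cells: 1,000 cells/well in steroid-free medium, day-0 plate TCA-fixed 2 h after seeding. Compound was given together with 100 nM progesterone for five days, then cells TCA-fixed, SRB-stained, dye solubilized in 10 mM Tris, absorbance at 505 nm. Day-5 values normalized to day 0; n≥3.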

[11] = biological target: T1, Progesterone receptor (Homo sapiens); test: Agonist activity at PR-b (unknown origin) expressed in Ishikawa cells assessed as increase in progesterone-induced PRE activity at 50 uM after 24 hrs by luciferase reporter gene based luminescence assay relative to control; type: cell-based; how it was run: as §1
PEO1 [12] = test: Antiproliferative activity against human PEO1 cells at 1 to 50 uM after 5 days by SRB assay; type: functional, cell-based
How it was run: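 PEO1 cells (RPMI, 10% FBS, glutamine, pyruvate) seeded at 1,000/well in steroid-free medium, one plate fixed at 2 h as day 0. Compounds at 1–50 μM, alone without progesterone, for 5 days. Fixed with 20% TCA at 4 °C, stained with 0.4% SRB in 1% acetic acid, dissolved in 10 mM Tris, A505. Day 5 normalized to day 0; n≥3.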

PEO1 [13] = test: Antiproliferative activity against human PEO1 cells at 0.001 to 10 uM after 5 days by SRB assay; type: functional, cell-based
How it was run: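 PEO1 cells kept in RPMI with 2 mM glutamine, 2 mM sodium pyruvate and 10% FBS; seeded at 1,000 cells/well in steroid-free medium. A day-0 plate was fixed with 20% TCA 2 h after seeding; the second plate was treated for 5 days, then fixed. SRB stain (0.4% in 1% acetic acid), dissolved in 10 mM Tris, A505; day 5 normalized to day 0; n≥3.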

Row | SMILES | inhibition [1] | inhibition [2] | inhibition [3] | Activity [4] | Activity (Progesterone receptor) | further results
1 | COc1ccc(-c2coc3cc(O)ccc3c2=O)cc1 [FORMONONETIN] | > 90% | Active | Active | 57% | Not Active | –
2 | COc1cc(O)c2c(=O)c(-c3ccc(O)cc3)coc2c1 [PRUNETIN] | > 90% | Active | – | – | Not Active | inhibition [5]: Active
3 | COc1ccc(-c2coc3cc(O)cc(O)c3c2=O)cc1 [BIOCHANIN] | > 90% | Active | Active | Active | Not Active | Activity [6]: 55%
4 | O=c1c(-c2ccc(O)cc2)coc2cc3c(c(O)c12)OCO3 | – | – | – | – | Not Active | fold change (FC) [7]: 48.4; Activity [8]: 138%; Activity [9]: inactive; Activity (PEO1 [10]): Active; Activity [11]: 151%; Activity (PEO1 [12]): inactive
5 | CC(=O)[C@H]1CC[C@H]2[C@@H]3CCC4=CC(=O)CC[C@]4(C)[C@H]3CC[C@]12C | – | – | – | – | – | Activity (PEO1 [13]): inactive
